Published values from different studies.
AMY2: Pancreatic alpha-amylase (AMY2, Sus scrofa, UniProt P00690)
D14: D14 (Arabidopsis thaliana, UniProt Q9SQR3)
ATM: Serine-protein kinase ATM (ATM, Homo sapiens, UniProt Q13315)

Structure (SMILES) | target | assay | setting | measurement | value
O=C1C[C@@H](c2ccc(O)cc2)Oc2cc(O)cc(O)c21 | AMY2 | enzyme activity, inhibitor | 50 µM | inhibition | 33.3%
CC1=C(/C=C/C(C)=C/C=O)C(C)(C)CCC1 | D14 | thermal stability, DSF | 50 µM | ΔTm | -3.82 °C
O=c1c(O)c(-c2ccc(O)cc2)oc2cc(O)cc(O)c12 | AMY2 | enzyme activity, inhibitor | 50 µM, 30 min | inhibition | 88.9%
CC1=CC(O/C=C2/C(=O)OC3c4ccccc4CC23)OC1=O (racemic) | D14 | thermal stability | 50 µM | ΔTm | -7.73 °C
O=c1cc(-c2ccc(O)c(O)c2)oc2c(Br)c(O)c(Br)c(O)c12 | AMY2 | enzyme activity, inhibitor | 50 µM, 30 min | inhibition | 99.8%
Cc1cc(F)cc2c(CCC(=O)N[C@@H]3C(=O)NC[C@H]3O)c(-c3ccc(F)cc3)[nH]c12 | Muscarinic acetylcholine receptor M2 (CHRM2, Homo sapiens, UniProt P08172) | cell-free assay | 10 µM | inhibition | -4%
Cc1cc(O)c(-c2ccc([C@@H](C)CN(C)C)cc2)c2c1[nH]c(=O)c1sccc12 | ATM | cell-free assay, inhibitor | 0.1 µM, lysate | inhibition | 6.43%
COc1ccc2oc(-c3ccc4nc(N)oc4c3)c/c(=N\c3ccccc3NC(=O)CCN)c2c1 | ATM | binding, competition with immobilised ligand | 1 µM | remaining binding | 94%
O=c1cc(-c2ccc(O)cc2)oc2c(Br)c(O)c(Br)c(O)c12 | AMY2 | enzyme activity, inhibitor | 50 µM | inhibition | 69.3%
CC(=O)/C=C/C=C(C)/C=C/C1=C(C)CC(O)CC1(C)C (stereo in doubt) | D14 | thermal stability, DSF | 1 µM | ΔTm | 0.09 °C
C1=C/COCc2cc(ccc2OCCN2CCCC2)Nc2nccc(n2)-c2cccc(c2)COC/1 | Myosin-IIIb (MYO3B, Homo sapiens, UniProt Q8WXR4) | binding | 0.1 µM | remaining binding | 100%
C#Cc1cc(-c2cc(Nc3nc(N[C@@H](C)c4ccc(F)cn4)ncc3Cl)n[nH]2)ccc1C=O | MAP kinase-activated protein kinase 5 (MAPKAPK5, Homo sapiens, UniProt Q8IW41) | enzyme activity, inhibitor | 0.2 µM | inhibition | 14.9%
C[C@]1(O)CCCN(c2nc(Nc3ccc(S(=O)(=O)N[C@H]4CC[C@H](CN5CCN(c6ccc(C7CCC(=O)NC7=O)cc6F)CC5)CC4)cc3Cl)ncc2C(F)(F)F)C1 (stereo partly shown) | Cyclin-dependent kinase 4, with cyclin D3 (CDK4, Homo sapiens, UniProt P11802) | binding, competition with immobilised ligand | 1 µM | remaining binding | 100%
CCCCC(=O)Nc1ccc(-c2ccc3ncn(CCC)c(=O)c3c2)cn1 | Serine/threonine-protein kinase 24 (STK24, Homo sapiens, UniProt Q9Y6E0) | binding, competition with immobilised ligand | 0.5 µM | remaining binding | 97%
CC1=C(/C=C/C(C)=C/C=O)C(C)(C)C[C@H](O)C1 | D14 | thermal stability, DSF | 10 µM | ΔTm | 0.16 °C
O=c1c(O)c(-c2ccc(O)c(O)c2)oc2c(Br)c(O)c(Br)c(O)c12 | AMY2 | enzyme activity, inhibitor | 50 µM, 30 min | inhibition | 70.2%
Cc1cc(S(=O)(=O)N[C@H]2CC[C@H](CN3CCN(c4ccc(C5CCC(=O)NC5=O)cc4F)CC3)CC2)ccc1Nc1ncc(C(F)(F)F)c(N2CCC[C@](C)(O)C2)n1 (stereo partly shown) | Cyclin-dependent kinase 4 (CDK4, Homo sapiens, UniProt P11802) | binding, competition with immobilised ligand | 1 µM | remaining binding | 100%
O=c1cc(-c2ccc(O)c(O)c2)oc2cc(O)cc(O)c12 | AMY2 | enzyme activity, inhibitor | 50 µM, 30 min | inhibition | 97.5%
CC(=O)/C=C/C=C(C)/C=C/C1=C(C)CCCC1(C)C | D14 | thermal stability, DSF | 50 µM | ΔTm | 1.3 °C
